Results as given in ChEMBL document CHEMBL5528081 (J Med Chem, 2024).

Key:
[1] = Inhibition of V-ATPase-dependent lysosomal acidification in human CD4 positive T cells transduced with replication defective HIV containing GFP reporter (delta GPE) assessed as fluorescence of pH-sensitive Lysotracker dye incubated for 24 hrs by flow cytometry; format: cell-based; conditions: CD4+ T cell
How it was run: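 CD8-depleted PHA/IL-2-activated primary CD4+ T cells spinoculated with VSV-G-pseudotyped HIV ΔGPE, 48 h later plated 1×10^5/well and treated 24 h with serial dilutions (top 1000 nM, final IL-2 50 U/mL).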

[2] = Cytotoxicity against human CD4 positive T cells transduced with replication defective HIV containing GFP reporter (delta GPE) assessed as cell viability by measuring vital dye uptake incubated for 72 hrs by flow cytometric assay; format: toxicity, cell-based; conditions: for CC50 at 72 h: read-out: TC50
How it was run: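 Primary human PBMCs, CD8-depleted, PHA-L (10 ug/mL) then IL-2 activated; donor-matched mock-transduced cells plated 1×10^5/well in R10 with IL-2 (final 50 U/mL), compounds serially diluted from DMSO stocks (top 1000 nM), 72 h.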

[3] = Inhibition of Nef protein-dependent MHC-1 HLA-A2 down modulation in human CD4 positive T cells transduced with replication defective HIV containing GFP reporter (delta GPE) assessed as restoration of MHC-1 measured after 24 hrs by HLA-A2 staining based flow cytometry; format: cell-based, Human immunodeficiency virus, CD4+ T cell
[4] = (§1) Therapeutic ratio, ratio of IC50 for Cytotoxicity against human CD4 positive T cells transduced with replication defective HIV containing GFP reporter (delta GPE) to IC50 for Inhibition of Nef protein-dependent MHC-1 HLA-A2 down modulation in human CD4 positive T cells transduced with replication defective HIV containing GFP reporter (delta GPE); format: toxicity, cell-based; conditions: read-out: Ratio IC50
How it was run: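 Primary human CD4+ T cells (PBMC, CD8-depleted, PHA then IL-2 activated) spinoculated with VSV-G-pseudotyped ΔGPE reporter; 48 h later treated with serial dilutions in R10 + 50 U/mL IL-2, top 1000 nM.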

[5] = as §1, with “Neutralization” for “Therapeutic”, “Inhibition of V-ATPase-dependent lysosomal acidification in” for “Cytotoxicity against”
CD4+ T cell = conditions: Human immunodeficiency virus, dose 0.05-10 nM
[6] = Human immunodeficiency virus 1, CD4+ T cell, 24 h

## CO/C1=C\C(C)=C\[C@@H](C)[C@@H](O)[C@@H](C)C/C(C)=C/C=C/[C@H](OC)[C@@H]([C@@H](C)[C@@H](O)[C@H](C)[C@@]2(O)C[C@@H](OC(=O)c3ccccc3)[C@H](C)[C@@H](C(C)C)O2)OC1=O
[1]
  IC50: 128 nM

## CC[C@H]1OC(=O)[C@H](C)[C@@H](O[C@@H]2O[C@H](C)C[C@H](N(C)C)[C@H]2O)[C@@H](C)C[C@@H](C)C(=O)/C=C/[C@H]1C
[1]
  IC50: > 1000 nM
[2]
  IC50 at 72 h: > 1000 nM
[3]; [6]
  IC50: > 1000 nM

## C/C=C/[C@H]1O[C@@](O)([C@@H](C)[C@H](O)[C@H](C)[C@H]2OC(=O)/C(OC)=C/C(C)=C/[C@@H](C)[C@@H](O)[C@@H](CC)[C@@H](O)[C@H](C)C/C(C)=C/C=C/[C@@H]2OC)C[C@@H](O[C@H]2C[C@@H](OC(C)=O)[C@H](OC(N)=O)[C@@H](C)O2)[C@@H]1C
[4]
  selectivity ratio: 8.5

## CCCCC(=O)O[C@@H]1C[C@](O)([C@@H](C)[C@H](O)[C@H](C)[C@H]2OC(=O)/C(OC)=C/C(C)=C/[C@@H](C)[C@@H](O)[C@@H](C)C/C(C)=C/C=C/[C@@H]2OC)O[C@H](C(C)C)[C@H]1C
[5]
  Ratio IC50: 1.5
[3]; [6]
  IC50: 37 nM
[4]
  selectivity ratio: 1.4

## CO/C1=C\C(C)=C\[C@@H](C)[C@@H](O)[C@@H](C)C/C(C)=C/C=C/[C@H](OC)[C@@H]([C@@H](C)[C@@H](O)[C@H](C)[C@H]2C[C@@H](O)[C@H](C)[C@@H](C(C)C)O2)OC1=O
[5]
  Ratio IC50: 4.1
[3]; [6]
  IC50: 34 nM
[4]
  selectivity ratio: 1.4

## C=C/C=C/C(=O)O[C@@H]1C[C@](O)([C@@H](C)[C@H](O)[C@H](C)[C@H]2OC(=O)/C(OC)=C/C(C)=C/[C@@H](C)[C@@H](O)[C@@H](C)C/C(C)=C/C=C/[C@@H]2OC)O[C@H](C(C)C)[C@H]1C
[5]
  Ratio IC50: 1.5
[3]; [6]
  IC50: 17 nM
[4]
  selectivity ratio: 1.4

## CO[C@H]1/C=C/O[C@@]2(C)Oc3c(C)c(O)c4c(O)c(c(/C=N/N5CCN(C)CC5)c(O)c4c3C2=O)NC(=O)/C(C)=C\C=C\[C@H](C)[C@H](O)[C@@H](C)[C@@H](O)[C@@H](C)[C@H](OC(C)=O)[C@@H]1C [RIFAMPIN]
[1]
  IC50: > 1000 nM
[2]
  IC50 at 72 h: > 1000 nM
[3]; [6]
  IC50: > 1000 nM

## C/C=C/[C@H]1O[C@@](O)([C@@H](C)[C@H](O)[C@H](C)[C@H]2OC(=O)/C(OC)=C/C(C)=C/[C@@H](C)[C@@H](O)[C@@H](CC)[C@@H](OC(C)=O)[C@H](C)C/C(C)=C/C=C/[C@@H]2OC)C[C@@H](O[C@H]2C[C@@H](OC(C)=O)[C@H](OC(N)=O)[C@@H](C)O2)[C@@H]1C
CD4+ T cell
  inhibition: Dose-Dependent Effect

## COc1cc2c(O)c3c(c(-c4ccc5c(c4)OCO5)c2cc1OC)C(=O)OC3 [DIPHYLLIN]
[1]
  IC50: > 1000 nM
[2]
  IC50 at 72 h: > 1000 nM
[3]; [6]
  IC50: > 1000 nM

## C/C=C/[C@H]1O[C@@](O)([C@@H](C)[C@H](O)[C@H](C)[C@H]2OC(=O)/C(OC)=C/C(C)=C/[C@@H](C)[C@@H](O)[C@@H](CC)[C@@H](OC(C)=O)[C@H](C)C/C(C)=C/C=C/[C@@H]2OC)C[C@@H](O[C@H]2C[C@@H](OC(C)=O)[C@H](OC(C)=O)[C@@H](C)O2)[C@@H]1C
[5]
  Ratio IC50: 3.6
[3]; [6]
  IC50: 2.8 nM
[4]
  selectivity ratio: 1.8

## CO/C1=C\C(C)=C\[C@@H](C)[C@@H](O)[C@@H](C)C/C(C)=C/C=C/[C@H](OC)[C@@H]([C@@H](C)[C@@H](O)[C@H](C)[C@@]2(OC)C[C@@H](O)[C@H](C)[C@@H](C(C)C)O2)OC1=O
[5]
  Ratio IC50: 2.3
[3]; [6]
  IC50: 12 nM
[4]
  selectivity ratio: 1.2

## CO/C1=C\C(C)=C\[C@@H](C)[C@@H](O)[C@@H](C)C/C(C)=C/C=C/[C@H](OC)[C@@H]([C@@H](C)[C@@H](O)[C@H](C)[C@@]2(O)C[C@@H](O[C@@H]3O[C@@H](C)[C@H](O)[C@@H](O)[C@H]3OC)[C@H](C)[C@@H](C(C)C)O2)OC1=O
[2]
  CC50 at 72 h: 1.4 nM

## CO/C1=C\C(C)=C\[C@@H](C)[C@@H](O)[C@@H](C)C/C(C)=C/C=C/[C@H](OC)[C@@H]([C@@H](C)[C@@H](O)[C@H](C)[C@H]2C[C@@H](OC)[C@H](C)[C@@H](C(C)C)O2)OC1=O
[5]
  Ratio IC50: 2.7
[3]; [6]
  IC50: 20 nM
[4]
  selectivity ratio: 1.4

## C/C=C/[C@H]1O[C@@H]([C@@H](C)[C@H](O)[C@H](C)[C@H]2OC(=O)/C(OC)=C/C(C)=C/[C@@H](C)[C@@H](O)[C@@H](CC)[C@@H](O)[C@H](C)C/C(C)=C/C=C/[C@@H]2O)C[C@@H](O)[C@@H]1C
[3]; [6]
  IC50: 400 nM

## C/C=C/[C@H]1O[C@@](O)([C@@H](C)[C@H](O)[C@H](C)[C@H]2OC(=O)/C(OC)=C/C(C)=C/[C@@H](C)[C@@H](O)[C@@H](CC)[C@@H](OC(C)=O)[C@H](C)C/C(C)=C/C=C/[C@@H]2OC)C[C@@H](OC(C)=O)[C@@H]1C
[5]
  Ratio IC50: 5.4
[3]; [6]
  IC50: 3.6 nM
[4]
  selectivity ratio: 2.5

## CO/C1=C\C(C)=C\[C@@H](C)[C@@H](O)[C@@H](C)C/C(C)=C/C=C/[C@H](OC)[C@@H]([C@@H](C)[C@@H](O)[C@H](C)[C@H]2C=C(O)[C@H](C)[C@@H](C(C)C)O2)OC1=O
[5]
  Ratio IC50: 2.6
[3]; [6]
  IC50: 140 nM
[4]
  selectivity ratio: 1.6

## CC[C@H]1OC(=O)C(C)C(O)[C@@H](C)C[C@@H](C)C(=O)/C=C/[C@H]1C (some centres undefined)
[1]
  IC50: 1720 nM
[2]
  IC50 at 72 h: 140 nM
[3]; [6]
  IC50: 350 nM

## CNC(=O)O[C@@H](CC(C)C)c1nc([C@H]2OC(=O)/C(C)=C/C/C(C)=C/[C@@H](O)[C@@H](C)\C=C(C)/C=C(C)\C=C\[C@@H](O)[C@H](C)[C@H](OC)/C(C)=C/C=C/[C@@H]2C)cs1 [ARCHAZOLID A]
[3]; cd4+ t cell
  IC50: 0.47 nM

## C/C=C/[C@H]1O[C@@](O)([C@@H](C)[C@H](O)[C@H](C)[C@H]2OC(=O)/C(OC)=C/C(C)=C/[C@@H](C)[C@@H](O)[C@@H](CC)[C@@H](O)[C@H](C)C/C(C)=C/C=C/[C@@H]2OC)C[C@@H](O[C@H]2C[C@@H](OC(C)=O)[C@H](OC(C)=O)[C@@H](C)O2)[C@@H]1C
[5]
  Ratio IC50: 4.2
[3]; [6]
  IC50: 0.72 nM
[4]
  selectivity ratio: 1.8

## C/C=C/[C@H]1O[C@@](O)([C@@H](C)[C@H](O)[C@H](C)[C@H]2OC(=O)/C(OC)=C/C(C)=C/[C@@H](C)[C@@H](O)[C@@H](CC)[C@@H](O)[C@H](C)C/C(C)=C/C=C/[C@@H]2OC)C[C@@H](OC(C)=O)[C@@H]1C
[5]
  Ratio IC50: 5.6
[3]; [6]
  IC50: 1.2 nM
[4]
  selectivity ratio: 5.8

## C/C=C/[C@H]1O[C@@H]([C@@H](C)[C@H](O)[C@H](C)[C@H]2OC(=O)/C(OC)=C/C(C)=C/[C@@H](C)[C@@H](O)[C@@H](CC)[C@@H](O)[C@H](C)C/C(C)=C/C=C/[C@@H]2OC)C[C@@H](O)[C@@H]1C
[3]; [6]
  IC50: 4.5 nM

## CO/C1=C\C(C)=C\[C@@H](C)C(=O)[C@@H](C)C/C(C)=C/C=C/[C@H](OC)[C@@H]([C@@H](C)[C@@H](O)[C@H](C)[C@@]2(O)CC(=O)[C@H](C)[C@@H](C(C)C)O2)OC1=O
[3]; cd4+ t cell
  IC50: > 1000 nM

## CCCCCCCCC(=O)O[C@@H]1C[C@](O)([C@@H](C)[C@H](O)[C@H](C)[C@H]2OC(=O)/C(OC)=C/C(C)=C/[C@@H](C)[C@@H](O)[C@@H](C)C/C(C)=C/C=C/[C@@H]2OC)O[C@H](C(C)C)[C@H]1C
[5]
  Ratio IC50: 1.2
[3]; [6]
  IC50: 130 nM
[4]
  selectivity ratio: 1.1

## C/C=C/C=C/[C@H]1O[C@@](O)([C@@H](C)[C@H](O)[C@H](C)[C@H]2OC(=O)/C(OC)=C/C(C)=C/[C@@H](C)[C@@H](O)[C@@H](C)C/C(C)=C/C=C/[C@@H]2OC)C[C@@H](O[C@H]2C[C@@H](O)[C@H](O)[C@@H](C)O2)[C@@H]1C
[2]
  CC50 at 72 h: 1.3 nM

## C/C=C/[C@H]1O[C@@](O)([C@@H](C)[C@H](O)[C@H](C)[C@H]2OC(=O)/C(OC)=C/C(C)=C/[C@@H](C)[C@@H](O)[C@@H](CC)[C@@H](O)[C@H](C)C/C(C)=C/C=C/[C@@H]2OC)C[C@@H](O[C@H]2C[C@@H](O)[C@H](OC(N)=O)[C@@H](C)O2)[C@@H]1C
CD4+ T cell
  inhibition: Dose-Dependent Effect

## CO/C1=C\C(C)=C\[C@@H](C)C(=O)[C@@H](C)C/C(C)=C/C=C/[C@H](OC)[C@@H]([C@@H](C)[C@@H](O)[C@H](C)[C@@]2(O)C[C@@H](O)[C@H](C)[C@@H](C(C)C)O2)OC1=O
[3]; cd4+ t cell
  IC50: > 1000 nM

## C/C=C/[C@H]1O[C@@](O)([C@@H](C)[C@H](O)[C@H](C)[C@H]2OC(=O)/C(OC)=C/C(C)=C/[C@@H](C)[C@@H](O)[C@@H](C)[C@@H](O)[C@H](C)C/C(C)=C/C=C/[C@@H]2OC)C[C@@H](O[C@H]2C[C@@H](OC(C)=O)[C@H](OC(N)=O)[C@@H](C)O2)[C@@H]1C
[5]
  Ratio IC50: 21
[3]; [6]
  IC50: 0.66 nM
[4]
  selectivity ratio: 8
